Assay results reported in ChEMBL document CHEMBL2203070, “1-(3,4,5-Trimethoxyphenyl)ethane-1,2-diyl esters, a novel compound class with potent chemoreversal activity” (Bioorg Med Chem Lett, 2012).

Columns and labels:
[1] = molecular target: Multidrug resistance-associated protein 1 (Homo sapiens, UniProt P33527); test: Inhibition of MRP-mediated Fluo3 efflux in human KBVIN cells at 10 uM incubated for 1 hr prior to Fluo3-addition measured after 2 hrs by fluorescence microscopic analysis; assay type: cell-based
Chain of Multidrug resistance-associated protein 1 (P33527 whole entry): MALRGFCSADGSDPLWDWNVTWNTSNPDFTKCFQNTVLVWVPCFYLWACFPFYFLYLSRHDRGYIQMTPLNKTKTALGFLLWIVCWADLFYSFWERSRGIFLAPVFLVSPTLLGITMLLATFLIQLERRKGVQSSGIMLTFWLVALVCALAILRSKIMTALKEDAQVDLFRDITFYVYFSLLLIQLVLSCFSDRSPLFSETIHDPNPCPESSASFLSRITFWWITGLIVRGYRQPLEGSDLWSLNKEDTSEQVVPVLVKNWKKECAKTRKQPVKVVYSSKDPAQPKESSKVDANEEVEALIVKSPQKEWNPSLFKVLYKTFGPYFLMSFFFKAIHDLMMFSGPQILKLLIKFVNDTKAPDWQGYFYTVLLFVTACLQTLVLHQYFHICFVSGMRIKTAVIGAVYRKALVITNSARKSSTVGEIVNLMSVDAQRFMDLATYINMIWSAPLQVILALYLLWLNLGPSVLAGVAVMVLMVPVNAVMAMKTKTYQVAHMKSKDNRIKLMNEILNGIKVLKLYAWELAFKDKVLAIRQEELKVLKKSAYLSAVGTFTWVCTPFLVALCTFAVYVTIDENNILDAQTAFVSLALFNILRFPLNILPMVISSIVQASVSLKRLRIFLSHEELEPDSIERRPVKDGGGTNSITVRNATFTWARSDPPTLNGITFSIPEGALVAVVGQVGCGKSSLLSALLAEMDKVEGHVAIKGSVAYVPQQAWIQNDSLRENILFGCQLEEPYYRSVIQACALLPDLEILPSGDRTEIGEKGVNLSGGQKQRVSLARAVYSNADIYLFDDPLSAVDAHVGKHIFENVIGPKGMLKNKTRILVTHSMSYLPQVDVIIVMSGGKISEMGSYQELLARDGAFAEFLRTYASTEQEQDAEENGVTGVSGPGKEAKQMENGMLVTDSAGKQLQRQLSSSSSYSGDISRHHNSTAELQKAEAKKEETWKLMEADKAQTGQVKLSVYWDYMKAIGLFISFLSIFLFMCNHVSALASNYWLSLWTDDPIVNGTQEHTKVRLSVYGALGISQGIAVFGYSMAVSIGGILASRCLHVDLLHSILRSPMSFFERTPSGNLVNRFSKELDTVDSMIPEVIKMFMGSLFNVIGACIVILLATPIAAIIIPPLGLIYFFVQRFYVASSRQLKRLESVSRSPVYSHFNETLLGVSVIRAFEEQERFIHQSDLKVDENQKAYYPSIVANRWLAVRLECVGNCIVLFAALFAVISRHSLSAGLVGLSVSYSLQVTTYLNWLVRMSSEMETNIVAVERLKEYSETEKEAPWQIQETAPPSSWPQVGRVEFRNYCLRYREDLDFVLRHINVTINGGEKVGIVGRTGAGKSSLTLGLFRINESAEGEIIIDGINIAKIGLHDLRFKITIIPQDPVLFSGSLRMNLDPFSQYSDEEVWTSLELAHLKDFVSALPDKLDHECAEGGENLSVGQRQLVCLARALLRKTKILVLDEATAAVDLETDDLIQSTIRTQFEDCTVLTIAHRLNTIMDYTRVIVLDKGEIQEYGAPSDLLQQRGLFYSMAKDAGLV
Procedure, shortened: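 KB or KBvin cells pretreated 1 h with compound or DMSO, then Fluo-3 AM (fluorogenic MRP substrate) added for 2 h; intracellular Fluo-3 retention judged by fluorescence microscopy.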

[2] = Potentiation of doxorubicin-mediated cytotoxicity against human KBVIN cells assessed as reduction in doxorubicin IC50 at 10 uM after 72 hrs by SRB method relative to control; assay type: functional
Procedure, shortened: (§1)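 IC50 of paclitaxel, vincristine or doxorubicin measured in KBvin cells with and without 10 μM compound; reversal fold = IC50 (drug alone)/IC50 (drug + compound); mean ± SD of three independent experiments; verapamil as reference.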

[3] = Potentiation of vincristine-mediated cytotoxicity against human KBVIN cells assessed as reduction in vincristine IC50 at 10 uM after 72 hrs by SRB method relative to control; assay type: functional; procedure, shortened: as §1
[4] = Potentiation of paclitaxel-mediated cytotoxicity against human KBVIN cells assessed as reduction in paclitaxel IC50 at 10 uM after 72 hrs by SRB method relative to control; assay type: functional; procedure, shortened: as §1
[5] = Potentiation of paclitaxel-mediated cytotoxicity against human KBVIN cells assessed as cell viability at 10 uM after 72 hrs by SRB method relative to control; assay type: functional; details: read-out: Activity
KB = test: Potentiation of paclitaxel-mediated cytotoxicity against human KB cells assessed as cell viability at 10 uM after 72 hrs by SRB method relative to control; assay type: functional; details: read-out: Activity
[6] = Cytotoxicity against human KBVIN cells assessed as cell viability at 10 uM after 72 hrs by SRB method relative to control; assay type: cell-based; details: read-out: Activity
[7] = Cytotoxicity against human KB cells assessed as cell viability at 10 uM after 72 hrs by SRB method relative to control; assay type: cell-based; details: read-out: Activity
[8] = Cytotoxicity against human KB cells assessed as cell viability at 10 ug/ml; assay type: cell-based; details: read-out: Activity
[9] = Cytotoxicity against human KBVIN cells assessed as cell viability at 10 ug/ml; assay type: cell-based; details: read-out: Activity
[10] = Cytotoxicity against human A549 cells assessed as cell viability at 10 ug/ml; assay type: cell-based; details: read-out: Activity
[11] = Cytotoxicity against human DU145 cells assessed as cell viability at 10 ug/ml; assay type: cell-based, DU-145; details: read-out: Activity
KBVIN = details: Homo sapiens
[12] = Potentiation of vincristine-mediated cytotoxicity against human KBVIN cells assessed as reduction in vincristine IC50 at 10 uM after 72 hrs by SRB method relative to verapamil; assay type: functional; procedure, shortened: as §1

Compound | inhibition (INH) [1] | fold change (FC) [2] | fold change (FC) [3] | fold change (FC) [4] | viability at 10 µM [5] | viability at 10 µM (KB) | viability at 72 h, 10 µM [6] | viability at 72 h, 10 µM [7] | viability at 10 ug/ml [8] | viability at 10 ug/ml [9] | viability at 10 ug/ml [10] | viability at 10 ug/ml [11] | Flu intensity (KBVIN) | fold change (FC) [12]
COc1cc(C(=O)OCC(O[Si](C)(C)C(C)(C)C)c2cc(OC)c(OC)c(OC)c2)cc(OC)c1OC (stereo not given) | Active | 79 | 1684 | 216 | 12.3% | 70.3% | 74.3% | 83.9% | > 80% | > 80% | > 80% | > 80% | 184 | 
C/C=C/C(=O)OCC(OC(=O)CCCCCCCCCCC)c1cc(OC)c(OC)c(OC)c1 (stereo not given) |  |  |  |  | 44% | 83.9% | 79.9% | 91.1% | 76.2% | 41.1% | 51.1% | 41.9% |  | 
COc1cc(C(COC(C)=O)OC(C)=O)cc(OC)c1OC (stereo not given) |  |  |  |  | 92% | 96% | 91.5% | 98% | > 80% | > 80% | > 80% | > 80% |  | 
COc1cc(C(=O)OCC(OC(=O)c2cc(OC)c(OC)c(OC)c2)c2cc(OC)c(OC)c(OC)c2I)cc(OC)c1OC (stereo not given) | Not Active | 156 | 2285 | 141 | 0% | 73.7% | 87.1% | 84.2% | 75.4% | 47% | 56.2% | 46.6% | 456 | 340
COc1cc(C(=O)OCC(O)c2cc(OC)c(OC)c(OC)c2I)cc(OC)c1OC (stereo not given) |  | 51 | 798 | 164 | 0% | 75.7% | 83.3% | 77% | > 80% | > 80% | > 80% | > 80% | 226 | 
COc1ccc(/C=C/C(=O)OCC(OC(=O)/C=C/c2ccccc2)c2cc(OC)c(OC)c(OC)c2I)cc1OC (stereo not given) |  | 23 | 620 | 166 | 0% | 76.5% | 95.3% | 85.9% | > 80% | > 80% | > 80% | > 80% | 414 | 
C/C=C/C=C/C(=O)OCC(OC(=O)/C=C/C=C/C)c1cc(OC)c(OC)c(OC)c1 (stereo not given) |  |  |  |  | 31.3% | 76.8% | 81.5% | 91.2% | 74.7% | 50.1% | 49.6% | 40.8% |  | 
COc1ccc(CCN(C)CCCC(C#N)(c2ccc(OC)c(OC)c2)C(C)C)cc1OC (stereo not given) [VERAPAMIL] |  | 6 | 97 | 72 |  |  |  |  |  |  |  |  |  | 
COc1cc(C(O)CO)cc(OC)c1OC (stereo not given) |  |  |  |  | 99% | 96.8% | 92.4% | 101% | > 80% | > 80% | > 80% | > 80% |  | 
COc1cc(C(O)CO)c(I)c(OC)c1OC (stereo not given) |  |  |  |  | 91.8% | 97% | 90% | 95.1% | > 80% | > 80% | > 80% | > 80% |  | 
COc1cc(C(=O)OCC(O[Si](C)(C)C(C)(C)C)c2cc(OC)c(OC)c(OC)c2I)cc(OC)c1OC (stereo not given) |  |  |  |  | 19.6% | 58% | 41% | 64.2% | 26.1% | 36.7% | 37% | 0% |  | 
COc1cc(C(O)COC(=O)C2CCCCC2)cc(OC)c1OC (stereo not given) |  |  |  |  | 103% | 96.7% | 110% | 98.9% | > 80% | > 80% | > 80% | > 80% |  | 
